Data published in ChEMBL document CHEMBL4706606, “Re-evaluating pretomanid analogues for Chagas disease: Hit-to-lead studies reveal both in vitro and in vivo trypanocidal efficacy” (Eur J Med Chem, 2020).
Values after ≈ are worked out from the molar mass of the structure shown. Active and inactive are the calls of the source. The calls are words filed in the database; no cut-off is given here.

Tests used:
Trypanosoma cruzi [1] = assay: Antitrypanosomal activity against Trypanosoma cruzi Tulahuen strain C2C4 amastigotes infected in […] cells assessed as reduction in parasite growth incubated for 48 hrs by chlorophenol red-fl-D-galactopyranoside based colorimetric analysis; assay type: functional, organism-based; conditions: for IC50: Tulahuen strain C2C4, NIH3T3, 48 h; for IC90: Tulahuen strain C2C4, NIH3T3, time 48 hrs
[2] = Cytotoxicity against rat 3T3 cells assessed as reduction in cell viability incubated for 72 hrs by alamar blue assay; assay type: ADME, cell-based; conditions: NIH3T3, 72 h
Trypanosoma cruzi [3] = assay: Antitrypanosomal activity against Trypanosoma cruzi Tulahuen strain C2C4 amastigotes infected in […] cells assessed as reduction in parasite growth incubated for 48 hrs by chlorophenol red-fl-D-galactopyranoside based colorimetric analysis relative to control; assay type: functional
[4] = Inhibition of Trypanosoma cruzi Tulahuen C4 strain CYP51 expressed in Escherichia coli by fluorescence based assay
[5] = Selectivity index, ratio of IC50 for cytotoxicity against rat 3T3 cells to IC50 for antitrypanosomal activity against Trypanosoma cruzi Tulahuen strain C2C4 amastigotes infected in rat 3T3 cells
Trypanosoma cruzi [6] = assay: Antitrypanosomal activity against bloodstream trypomastigotes form of Trypanosoma cruzi CL Brener infected in BALB/c mouse assessed as reduction in parasitemia at 100 mg/kg, po qd administered for 5 days starting from day 114 post infection followed by cyclophosphamide induced immunosuppression on days 135, 139 and 143 post infection and measured for 149 days by bioluminescence analysis; assay type: functional, organism-based; conditions: time 5.0 day
Summary of the method: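 Female BALB/c mice, 8 weeks old, ~18 g, 5 per group. Infected i.p. with 10^3 bloodstream trypomastigotes of bioluminescent CL Brener (pTRIX2-RE9h). From day 114 p.i., oral dosing once daily for 5 days: reference drugs at 100 mg/kg in HPMC-SV with 5% DMSO, PEG400 vehicle at 50 mg/kg. Cyclophosphamide 200 mg/kg i.p. on days 135, 139 and 143. Final imaging day 149. Ex vivo organ bioluminescence days 149-151.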

Trypanosoma cruzi [7] = assay: Antitrypanosomal activity against Trypanosoma cruzi Tulahuen strain C2C4 amastigotes infected in rat L6 cells assessed as inhibition of parasite growth incubated for 96 hrs by chlorophenol red-fl-D-galactopyranoside based colorimetric analysis; assay type: functional, organism-based; conditions: for IC50: Tulahuen strain C2C4, L6, 96 h; for IC90: Tulahuen strain C2C4, L6, time 96 hrs
Summary of the method: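 Tulahuen strain TcVI T. cruzi expressing β-galactosidase, grown in L6 rat skeletal myoblast host cells. IC50/IC90 growth inhibition. Each value is the mean of ≥2 independent determinations using fresh sample stock.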

L6 = assay: Cytotoxicity against rat L6 cells assessed as reduction in cell viability incubated for 72 hrs by alamar blue assay; assay type: ADME, cell-based; conditions: L6, 72 h
[8] = Selectivity index, ratio of IC50 for cytotoxicity against rat L6 cells to IC50 for antitrypanosomal activity against Trypanosoma cruzi Tulahuen strain C2C4 amastigotes infected in rat L6 cells
[9] = Kinetic solubility of compound in water sonicated for 15 mins by HPLC analysis
[10] = Metabolic stability in CD-1 mouse liver microsomes assessed as parent compound remaining incubated for 1 hr; assay type: ADME, Microsome
Summary of the method: (§1)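 Pooled human or CD-1 mouse liver microsomes at 0.4 mg/mL microsomal protein. Percent parent remaining after 1 h incubation.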

[11] = Metabolic stability in human liver microsomes assessed as parent compound remaining incubated for 1 hr; assay type: ADME, Microsome; conditions: read-out: Stabilty; summary of the method: as §1
Trypanosoma cruzi [12] = assay: Antitrypanosomal activity against Trypanosoma cruzi amastigotes assessed as inhibition of parasite growth at 10 ug/ml relative to control
[13] = Half life in human liver microsomes incubated for 60 mins

SMILES	IC50 (Trypanosoma cruzi [1])	IC90 (Trypanosoma cruzi [1])	IC50 [2]	%max (Trypanosoma cruzi [3])	IC50 [4]	IC50 (Trypanosoma cruzi [7])	IC90 (Trypanosoma cruzi [7])	IC50 (L6)	selectivity ratio [8]	other results
CSc1cnc2n1CC(C)(COc1ccc(OC(F)(F)F)cc1)O2 (stereo not given)	2 µM	16 µM	> 73 µM	93%	> 10 µM					selectivity ratio ([5]; 3T3 cells): > 37
O=C(Cn1ccnc1[N+](=O)[O-])NCc1ccccc1 [BENZNIDAZOLE]	12 µM	37 µM	> 127 µM	101%	> 10 µM					Activity (Trypanosoma cruzi [6]): Active; selectivity ratio ([5]; 3T3 cells): > 11
O=[N+]([O-])c1cn2c(n1)OC[C@@H](OCc1ccc(-c3ccccc3)cc1)C2						60 µM				
O=[N+]([O-])c1cn2c(n1)OC[C@H](OCc1ccc(-c3ccc(C(F)(F)F)cc3Cl)cc1)C2	0.28 µM	0.41 µM	> 37 µM	100%	7.6 µM	0.25 µM	0.71 µM	29 µM	116	solubility kinetic at 0.25 h [9]: < 0.1 µg/mL; remaining at 1 h [10]: 83%; remaining at 1 h [11]: 76%; selectivity ratio ([5]; 3T3 cells): > 132
CC1(COc2ccc(OC(F)(F)F)cc2)CCn2nc([N+](=O)[O-])nc2O1 (stereo not given)	0.22 µM	0.85 µM	> 37 µM	96%	> 10 µM					solubility kinetic at 0.25 h [9]: 9.5 µg/mL (≈ 25.4 µM); remaining at 1 h [10]: 92%; remaining at 1 h [11]: 91%; selectivity ratio ([5]; 3T3 cells): > 168
O=[N+]([O-])c1cn2c(n1)OC(COc1ccc(-c3ccc(F)nc3)cc1)CC2 (stereo not given)	0.074 µM	0.33 µM	> 37 µM	98%	> 10 µM	0.018 µM	0.044 µM	> 100 µM	> 5560	selectivity ratio ([5]; 3T3 cells): > 500
O=[N+]([O-])c1cn2c(n1)OC(COc1ccc(-c3ccc(OC(F)(F)F)cc3)nc1)CC2 (stereo not given)				100%						
O=[N+]([O-])c1cn2c(n1)OC[C@@H](OCc1cccc(-c3cccc(OC(F)(F)F)c3)c1)C2						> 10 µM	> 10 µM	13 µM		inhibition at 10 µg/mL (Trypanosoma cruzi [12]): 65%
O=[N+]([O-])c1cn2c(n1)OC(COc1ncc(-c3ccc(OC(F)(F)F)cc3)cn1)CC2 (stereo not given)						0.053 µM	0.33 µM	19 µM	358	
CC1(COc2ccc(OC(F)(F)F)cc2)CCn2cc([N+](=O)[O-])nc2S1(=O)=O (stereo not given)	1.3 µM	3 µM	> 37 µM	101%	> 10 µM	0.7 µM	1.6 µM	> 100 µM	> 143	solubility kinetic at 0.25 h [9]: 1.1 µg/mL (≈ 2.61 µM); remaining at 1 h [10]: 76%; remaining at 1 h [11]: 88%; selectivity ratio ([5]; 3T3 cells): > 28
CC1(COc2ccc(OC(F)(F)F)cc2Cl)CCn2cc([N+](=O)[O-])nc2O1 (stereo not given)						0.46 µM	1.3 µM	> 100 µM		solubility kinetic at 0.25 h [9]: 0.61 µg/mL (≈ 1.5 µM)
O=[N+]([O-])c1cn2c(n1)OC[C@H](OCC#Cc1ccc(OC(F)(F)F)cc1)C2	0.19 µM	0.44 µM	> 37 µM	99%	> 10 µM					selectivity ratio ([5]; 3T3 cells): > 195
O=[N+]([O-])c1cn2c(n1)OC[C@H](OCc1ccc(-c3ccc(OC(F)(F)F)cc3)cn1)C2	0.39 µM	2.6 µM	> 73 µM	80%	> 10 µM	0.049 µM	0.31 µM	51 µM		
CC1(COc2ccc(OC(F)(F)F)cc2)Cn2cc([N+](=O)[O-])nc2O1 (racemic)	0.95 µM	2.3 µM	> 73 µM	68%	> 10 µM					
O=[N+]([O-])c1cn2c(n1)OC(COc1cnc(-c3ccc(OC(F)(F)F)cc3)nc1)CC2 (stereo not given)						0.33 µM	0.96 µM	70 µM	212	
O=[N+]([O-])c1cn2c(n1)OC[C@@H](OCc1ccc(-c3ccc(OC(F)(F)F)cc3Cl)cc1)C2						5.7 µM	> 10 µM	19 µM	3.3	
O=[N+]([O-])c1nc2n(n1)C[C@H](OCc1ccc(OCc3ccccc3)cc1)CO2						0.047 µM	0.13 µM	> 100 µM	> 2130	solubility kinetic at 0.25 h [9]: 0.18 µg/mL (≈ 0.471 µM); inhibition at 10 µg/mL (Trypanosoma cruzi [12]): 12%
CC1(COc2ccc(OC(F)(F)F)c(F)c2)CCn2cc([N+](=O)[O-])nc2O1 (stereo not given)						0.56 µM	1.9 µM	68 µM		solubility kinetic at 0.25 h [9]: 0.95 µg/mL (≈ 2.43 µM)
O=[N+]([O-])c1cn2c(n1)[S+]([O-])CC(OCc1ccc(COc3ccccc3)cc1)C2 (stereo not given)						0.035 µM	0.089 µM	> 100 µM	> 2860	solubility kinetic at 0.25 h [9]: 0.44 µg/mL (≈ 1.06 µM); half-life at 1 h [13]: 2.6 h; inhibition at 10 µg/mL (Trypanosoma cruzi [12]): 89%

SMILES	IC50 (Trypanosoma cruzi [1])	IC90 (Trypanosoma cruzi [1])	IC50 [2]	%max (Trypanosoma cruzi [3])	IC50 [4]	IC50 (Trypanosoma cruzi [7])	IC90 (Trypanosoma cruzi [7])	IC50 (L6)	selectivity ratio [8]	other results
O=[N+]([O-])c1cn2c(n1)S(=O)(=O)CC(OCc1ccc(COc3ccccc3)cc1)C2 (stereo not given)						0.28 µM	0.44 µM	> 100 µM	> 357	solubility kinetic at 0.25 h [9]: 0.13 µg/mL (≈ 0.303 µM); half-life at 1 h [13]: 1.72 h; inhibition at 10 µg/mL (Trypanosoma cruzi [12]): 95%
O=[N+]([O-])c1cn2c(n1)OCC(OCc1ccc(OCc3ccccc3)cc1)C2 (stereo not given)						1.2 µM				
O=[N+]([O-])c1cn2c(n1)OC(COc1ccc(-c3ccc(F)cc3)nc1)CC2 (racemic)						0.17 µM	0.56 µM			
O=[N+]([O-])c1cn2c(n1)OC(COc1ccc(-c3ccc(OC(F)(F)F)cc3)cn1)CC2 (stereo not given)						0.04 µM	0.18 µM	> 100 µM	> 2500	
CC1CS(=O)(=O)CCN1/N=C/c1ccc([N+](=O)[O-])o1 (stereo not given) [NIFURTIMOX]	2.1 µM	4.6 µM	> 127 µM	99%	> 10 µM					Activity (Trypanosoma cruzi [6]): Active; selectivity ratio [5]: > 60
CC1(COc2ccc(OC(F)(F)F)cc2)Cn2c(Br)cnc2O1 (stereo not given)	1.7 µM	4.1 µM	> 73 µM	87%	0.53 µM					selectivity ratio ([5]; 3T3 cells): > 43
CC1(COc2ccc(OC(F)(F)F)c(Cl)c2)CCn2cc([N+](=O)[O-])nc2O1 (stereo not given)						0.31 µM	6.5 µM	53 µM		solubility kinetic at 0.25 h [9]: 0.5 µg/mL (≈ 1.23 µM)
O=[N+]([O-])c1cn2c(n1)SCC(OCc1ccc(OCc3ccccc3)cc1)C2 (stereo not given)						0.9 µM				
O=[N+]([O-])c1cn2c(n1)OC(COc1ccc(-c3ccc(OC(F)(F)F)cc3)nn1)CC2 (stereo not given)						0.38 µM	0.96 µM	42 µM	111	
CSc1ccc(OCc2ncc([N+](=O)[O-])n2C)cc1										Activity (Trypanosoma cruzi [6]): Active
CC1(COc2ccc(OC(F)(F)F)cc2)CCn2cc([N+](=O)[O-])nc2[S+]1[O-] (stereo not given)						1.6 µM	3.7 µM	73 µM	46	
O=[N+]([O-])c1cn2c(n1)OC[C@H](OCc1ccc(-c3ccccc3)cc1)C2						2.7 µM				
CC1(COc2ccc(OC(F)(F)F)cc2)Cn2nc([N+](=O)[O-])nc2O1 (stereo not given)	0.72 µM	2.1 µM	> 73 µM	96%	> 10 µM					selectivity ratio ([5]; 3T3 cells): > 101
O=[N+]([O-])c1cn2c(n1)OC[C@H](OCc1ccc(-c3ccc(OC(F)(F)F)cc3Cl)cc1)C2	0.57 µM	1 µM	> 37 µM	99%	> 10 µM	0.24 µM	1.1 µM	25 µM	104	solubility kinetic at 0.25 h [9]: < 0.1 µg/mL; remaining at 1 h [10]: 76%; remaining at 1 h [11]: 85%; selectivity ratio ([5]; 3T3 cells): > 65
CC1(COc2ccc(OC(F)(F)F)cc2)CCn2cc([N+](=O)[O-])nc2S1 (stereo not given)						1.1 µM	2.6 µM	> 100 µM	> 91	
O=[N+]([O-])c1cn2c(n1)OC(COc1cnc(-c3ccc(OC(F)(F)F)cc3)cn1)CC2 (stereo not given)						0.21 µM	6.7 µM	> 100 µM	> 476	
CC1(COc2ccc(OC(F)(F)F)cc2)Cn2ccnc2O1 (stereo not given)	4.7 µM	10 µM	> 73 µM	80%	0.16 µM					selectivity ratio ([5]; 3T3 cells): > 16
O=[N+]([O-])c1cn2c(n1)OC[C@@H](OCc1ccc(-c3ccc(C(F)(F)F)cc3Cl)cn1)C2						4.8 µM	> 10 µM	57 µM	12	
